{"source": "ChEMBL document CHEMBL1133891", "about": "“Substituted 4-phenyl-2-(phenylcarboxamido)-1,3-thiazole derivatives as antagonists for the adenosine A(1) receptor” (Bioorg Med Chem Lett, 2001)", "key": {"Adenosine receptor A1": {"molecular_target": "T1, Adenosine receptor A1 (Rattus norvegicus, UniProt P25099)", "T1 sequence (P25099 whole entry)": "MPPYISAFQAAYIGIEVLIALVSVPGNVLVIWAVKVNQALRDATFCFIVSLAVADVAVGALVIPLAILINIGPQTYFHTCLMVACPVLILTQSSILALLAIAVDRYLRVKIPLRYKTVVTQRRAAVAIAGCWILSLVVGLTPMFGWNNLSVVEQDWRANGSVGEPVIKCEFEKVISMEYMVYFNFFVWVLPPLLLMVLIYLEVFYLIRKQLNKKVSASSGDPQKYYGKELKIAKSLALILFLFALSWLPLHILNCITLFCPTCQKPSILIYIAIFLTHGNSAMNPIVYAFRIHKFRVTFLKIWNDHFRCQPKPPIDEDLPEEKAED", "test": "Displacement of [3H]DPCPX from Adenosine A1 receptor of rat cortical membrane", "in_short": "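Competition binding on rat brain cortex membranes, displacing the A1 radioligand [3H]DPCPX. Displacement experiments run without GTP.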"}, "[1]": {"molecular_target": "T2, Adenosine receptor A3 (Homo sapiens) (UniProt P0DMS8)", "T2 sequence (whole entry)": "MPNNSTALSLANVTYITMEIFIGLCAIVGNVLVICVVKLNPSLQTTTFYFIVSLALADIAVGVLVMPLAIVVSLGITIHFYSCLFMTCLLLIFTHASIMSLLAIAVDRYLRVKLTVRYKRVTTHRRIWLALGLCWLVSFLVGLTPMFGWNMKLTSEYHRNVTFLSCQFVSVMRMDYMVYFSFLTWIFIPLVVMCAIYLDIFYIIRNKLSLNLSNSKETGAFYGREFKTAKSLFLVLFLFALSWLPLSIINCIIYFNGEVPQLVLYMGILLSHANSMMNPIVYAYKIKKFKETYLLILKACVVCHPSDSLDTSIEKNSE", "test": "Percent displacement of [125I]-AB MECA from human Adenosine A3 receptor expressed in HEK 293 cells at 1 uM", "assay_type": "cell-based", "settings": "HEK293"}, "[2]": {"molecular_target": "Adenosine receptor A2a (Rattus norvegicus) (UniProt P30543)", "sequence (P30543 whole entry)": "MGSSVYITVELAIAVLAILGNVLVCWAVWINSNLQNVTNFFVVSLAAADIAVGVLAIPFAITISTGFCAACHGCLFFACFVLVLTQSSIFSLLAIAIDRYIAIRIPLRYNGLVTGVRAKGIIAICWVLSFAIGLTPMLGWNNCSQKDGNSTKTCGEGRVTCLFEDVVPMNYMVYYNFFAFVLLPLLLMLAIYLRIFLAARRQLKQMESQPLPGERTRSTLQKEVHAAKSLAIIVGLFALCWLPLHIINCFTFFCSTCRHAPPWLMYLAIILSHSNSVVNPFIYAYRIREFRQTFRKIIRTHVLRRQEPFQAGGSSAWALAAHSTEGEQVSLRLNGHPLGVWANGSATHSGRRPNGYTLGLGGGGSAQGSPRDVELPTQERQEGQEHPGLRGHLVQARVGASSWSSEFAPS", "test": "Percent displacement of [3H]ZM-241385 from A2A receptor in rat striatal membrane at 10 uM", "assay_type": "cell membranes", "settings": "Striatum"}}}
{"smiles": "O=C(Nc1nc(-c2ccccc2)cs1)c1ccccc1", "values": [{"measurement": "Ki", "setting": "Adenosine receptor A1", "result": 39, "unit": "nM"}, {"measurement": "Displacement", "setting": "[1]", "result": 42, "unit": "%"}, {"measurement": "Displacement", "setting": "[2]", "result": 21, "unit": "%"}]}
{"smiles": "O=C(Nc1nc(-c2ccccc2)cs1)c1ccc(Cl)cc1Cl", "values": [{"measurement": "Ki", "setting": "Adenosine receptor A1", "result": 58, "unit": "nM"}, {"measurement": "Displacement", "setting": "[1]", "result": 22, "unit": "%"}, {"measurement": "Displacement", "setting": "[2]", "result": 17, "unit": "%"}]}
{"smiles": "O=C(Nc1nc(-c2ccccc2)cs1)c1ccc([N+](=O)[O-])cc1", "values": [{"measurement": "Ki", "setting": "Adenosine receptor A1", "result": 22, "unit": "nM"}, {"measurement": "Displacement", "setting": "[1]", "result": 35, "unit": "%"}, {"measurement": "Displacement", "setting": "[2]", "result": 9, "unit": "%"}]}
{"smiles": "Cc1ccc(C(=O)Nc2nc(-c3ccccc3)cs2)cc1", "values": [{"measurement": "Ki", "setting": "Adenosine receptor A1", "result": 36, "unit": "nM"}, {"measurement": "Displacement", "setting": "[1]", "result": 66, "unit": "%"}, {"measurement": "Displacement", "setting": "[2]", "result": 13, "unit": "%"}]}
{"smiles": "O=C(Nc1nc(-c2ccccc2)cs1)c1ccc(C(F)(F)F)cc1", "values": [{"measurement": "Ki", "setting": "Adenosine receptor A1", "result": 165, "unit": "nM"}, {"measurement": "Displacement", "setting": "[1]", "result": 18, "unit": "%"}, {"measurement": "Displacement", "setting": "[2]", "result": 0, "unit": "%"}]}
{"smiles": "O=C(Nc1nc(-c2ccccc2)cs1)c1ccc(Cl)c(Cl)c1", "values": [{"measurement": "Ki", "setting": "Adenosine receptor A1", "result": 59, "unit": "nM"}, {"measurement": "Displacement", "setting": "[1]", "result": 20, "unit": "%"}, {"measurement": "Displacement", "setting": "[2]", "result": 6, "unit": "%"}]}
{"smiles": "CC(C)(C)c1ccc(C(=O)Nc2nc(-c3ccccc3)cs2)cc1", "values": [{"measurement": "Displacement", "setting": "[1]", "result": 27, "unit": "%"}, {"measurement": "Displacement", "setting": "[2]", "result": 2, "unit": "%"}]}
{"smiles": "O=C(Nc1nc(-c2ccccc2)cs1)c1ccc(Br)cc1", "values": [{"measurement": "Ki", "setting": "Adenosine receptor A1", "result": 33, "unit": "nM"}, {"measurement": "Displacement", "setting": "[1]", "result": 58, "unit": "%"}, {"measurement": "Displacement", "setting": "[2]", "result": 14, "unit": "%"}]}
{"smiles": "O=C(Nc1nc(-c2ccccc2)cs1)c1cccc(Cl)c1", "values": [{"measurement": "Ki", "setting": "Adenosine receptor A1", "result": 86, "unit": "nM"}, {"measurement": "Displacement", "setting": "[1]", "result": 42, "unit": "%"}, {"measurement": "Displacement", "setting": "[2]", "result": 3, "unit": "%"}]}
{"smiles": "O=C(Nc1nc(-c2ccccc2)cs1)c1ccc(Cl)cc1", "values": [{"measurement": "Ki", "setting": "Adenosine receptor A1", "result": 18, "unit": "nM"}, {"measurement": "Displacement", "setting": "[1]", "result": 63, "unit": "%"}, {"measurement": "Displacement", "setting": "[2]", "result": 15, "unit": "%"}]}
